Source: ChEMBL document CHEMBL1154252, “Nitric oxide scavenging lignans from Vitex negundo seeds” (J Nat Prod, 2009)

Key:
RAW264.7 [1] = assay: Antiinflammatory activity against mouse RAW264.7 cells assessed as inhibition of LPS-induced nitric oxide production at 1 uM after 24 hrs by Griess reagent method; type: functional; conditions: RAW264.7, 24 h
How it was run: (§1)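 RAW 264.7 macrophages seeded at 10^5 cells/well, co-incubated with compound and LPS (1 µg/mL) for 24 h. Nitrite in supernatant measured by Griess reagent: supernatant mixed in turn with 1% sulfanilamide and 0.1% naphthylethylenediamine in 2.5% phosphoric acid, absorbance read at 548 nm. n = 4, mean ± SD; L-nitroarginine as positive control, LPS alone as negative control.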

RAW264.7 [2] = assay: Cytotoxicity against LPS-stimulated mouse RAW264.7 cells up to 1 uM after 24 hrs by MTT assay; type: cell-based; conditions: raw264.7, 24 h
How it was run: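 After supernatant removal for Griess assay, LPS-treated RAW 264.7 cells given fresh medium with 2 mg/mL MTT. Incubated 3 h at 37 °C, 5% CO2. Formazan dissolved in DMSO and absorbance measured at 570 nm.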

RAW264.7 [3] = assay: Antiinflammatory activity against mouse RAW264.7 cells assessed as inhibition of LPS-induced nitric oxide production after 24 hrs by Griess reagent method; type: functional, cell-based; conditions: RAW264.7, 24 h; how it was run: as §1

| Structure (SMILES) | IC50 (RAW264.7 [3]) [nM] | inhibition at 1 µM (RAW264.7 [1]) [%] | Activity (RAW264.7 [2]) |
| --- | --- | --- | --- |
| COc1cc([C@H]2c3cc(O)c(OC)cc3C=C(C=O)[C@@H]2CO)ccc1O | 3540 | 34.4 | Non-toxic |
| N=C(NCCC[C@H](N)C(=O)O)N[N+](=O)[O-] [NITROARGININE] | 43600 | 2.53 |  |
| COc1cc(-c2c3c(cc4cc(OC)c(O)cc24)C(=O)NC3)ccc1O [VITEDOAMINE A] | 1530 | 43.3 | Non-toxic |
| COc1cc(-c2c3c(cc4cc(OC)c(O)cc24)CNC3=O)ccc1O [VITEDOAMINE B] | 870 | 56.2 | Non-toxic |
| COc1cc([C@H]2c3cc(O)c(O)cc3C=C(C=O)[C@@H]2CO)ccc1O [VITEXDOIN A] | 380 | 67 | Non-toxic |
| COc1cc(-c2cc(C=O)cc3ccc(O)c(OC)c23)ccc1O [VITEXDOIN B] | 200 | 80.8 | Non-toxic |

Continued, in another order:

| IC50 (RAW264.7 [3]) [nM] | Structure (SMILES) | inhibition at 1 µM (RAW264.7 [1]) [%] | Activity (RAW264.7 [2]) |
| --- | --- | --- | --- |
| 570 | COc1cc(-c2c(C=O)ccc3cc(OC)c(O)cc23)ccc1O [VITEXDOIN C] | 61.7 | Non-toxic |
| 130 | COc1cc(-c2c(C=O)c(O)cc3cc(OC)c(O)cc23)ccc1O [VITEXDOIN D] | 91.1 | Non-toxic |
| 150 | COc1cc(-c2cc(C=O)c(O)c3cc(OC)c(O)cc23)ccc1O [VITEXDOIN E] | 84.2 | Non-toxic |
| 500 | COc1cc(-c2cc(C=O)cc3cc(OC)c(O)cc23)ccc1O [VITROFOLAL E] | 63.2 |  |
| 110 | COc1cc(-c2c(O)c(C=O)cc3cc(OC)c(O)cc23)ccc1O [VITROFOLAL F] | 95.8 | Non-toxic |
